# Screening data as filed in PubChem BioAssay.
# TAAR1 ag: human TAAR1 agonists, primary screen, Fluo-8 calcium fluorescence, CHO RD-HGA16 cells; Trace amine-associated receptor 1 (Homo sapiens), Q96RJ0; vehicle wells 0%, saturating PEA agonist 100%; activation, % at 3 µM; 0.99% of 360,000 active;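 active means activation above the mean activation of all test compounds in the run plus 3 SD, cut at about 38% in these data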
#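 test system = CHO RD-HGA16 cells carrying human TAAR1 plus Gα16 | schedule = 17-24 h seeding, 75 min 37 °C dye, 30 min RT | compound dosing = 3 µM single concentration | control set = DMSO and PEA EC100 | replicates = n 1 | signal = Fluo-8 fluorescence, 5 s baseline then 140 s kinetic read | measure = percent activation vs PEA EC100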
# TAAR1 antag: human TAAR1 antagonists, primary screen, Fluo-8 calcium fluorescence, CHO RD-HGA16 cells; Trace amine-associated receptor 1 (Homo sapiens), Q96RJ0; antagonist; inhibition, % at 3 µM; 1.5% of 360,000 active;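 active means inhibition above a per-plate cutoff, the mean inhibition of test compounds on that plate plus 3 SD, cut at about 49% in these data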;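 further: 0% = DMSO plus EC80 beta-PEA response and 100% = DMSO alone without agonist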
#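 Test system: hTAAR1-expressing CHO RD-HGA16 cells, Gα16-coupled; Probe or stimulus: EC80 β-phenethylamine stimulus; Compound dosing: single nominal final test compound concentration of 3 µM; Timing: 140 s kinetic read after compound, 140 s after agonist; Signal: Fluo-8 calcium-sensitive fluorescence; Measure: % inhibition of agonist calcium response; Controls: DMSO and EC80 PEA controls.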
# CHRM1 agonist: human M1 muscarinic receptor agonists, primary screen, Fluo-8 calcium fluorescence, CHO-K1 cells, HTS; Muscarinic acetylcholine receptor M1 (Homo sapiens), P11229; CHO-K1 hM1, agonist mode; 0% DMSO, 100% acetylcholine EC100; activation, % at 3 µM; 0.33% of 360,000 active; AID 588814, 2011;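 active means activation above the run's mean compound activation plus 3 SD, cut at about 16% in these data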;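 further: peak over basal fluorescence ratio within a 140 s kinetic read after compound addition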
# Target sequence (P11229 whole entry, looked up): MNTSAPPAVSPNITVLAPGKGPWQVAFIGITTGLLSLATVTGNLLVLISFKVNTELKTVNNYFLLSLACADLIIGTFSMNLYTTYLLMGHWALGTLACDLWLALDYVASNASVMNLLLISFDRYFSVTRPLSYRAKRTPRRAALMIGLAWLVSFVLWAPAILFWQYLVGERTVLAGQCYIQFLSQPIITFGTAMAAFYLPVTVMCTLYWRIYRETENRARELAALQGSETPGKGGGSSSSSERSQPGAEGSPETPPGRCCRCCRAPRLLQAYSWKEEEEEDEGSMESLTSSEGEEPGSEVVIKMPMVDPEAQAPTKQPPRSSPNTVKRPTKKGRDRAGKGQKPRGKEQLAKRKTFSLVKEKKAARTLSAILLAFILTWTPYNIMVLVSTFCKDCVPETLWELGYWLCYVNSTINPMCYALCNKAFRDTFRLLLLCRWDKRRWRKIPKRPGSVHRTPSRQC
# m5-HT2A agonist: mouse Htr2a agonists via beta-arrestin recruitment, primary screen, cell-based, luminescence. CHO-K1 mHTR2A beta-arrestin complementation; percent of 30 µM serotonin response. 5-hydroxytryptamine receptor 2A (Mus musculus), P35363. 0.66% of 360,000 active. activation, % at 7.6 µM. AID 624169, 2012;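 active means activation above a run cutoff, the mean activation of all tested compounds plus 3 SD, cut at about 14% in these data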;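 further: 0% = plate median of compound wells and 100% = 30 µM serotonin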
# CHRM1 antagonist: human M1 muscarinic receptor antagonists, primary screen, CHO-K1 cells, Fluo-8 calcium fluorescence, 1536-well; inhibition, % at 3 µM; AID 588852, 2011; 1.3% of 360,000 active; CHO-K1 hM1, ACh EC80 antagonist; Muscarinic acetylcholine receptor M1 (Homo sapiens), P11229;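 active means percent inhibition above its own plate's cutoff, namely the mean of that plate's compound wells plus 3 SD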;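 further: peak over basal fluorescence ratio during 140 s after agonist addition; 0% = ACh EC80 plus DMSO and 100% = DMSO alone without agonist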
# CHRM1 PAM: human M1 muscarinic receptor positive allosteric modulators, primary screen, CHO-K1 cells, Fluo-8 calcium fluorescence, 1536-well. Muscarinic acetylcholine receptor M1 (Homo sapiens), P11229. CHO-K1 hM1, ACh EC20; 0% = ACh EC20, 100% = maximal ACh. activation, % at 3 µM. 0.088% of 360,000 active. AID 588819, 2011; in the data active means activation above about 19%, passing the limit was not always enough
# OPRM1 ag: OPRM1 agonists via beta-arrestin recruitment, confirmation, counter-screen for mouse HTR2A agonist project, cell-based, luminescence, single concentration; AID 624380, 2012; activation, % at 9.3 µM; shares compounds with m5-HT2A agonist; 5.3% of 2,300 active; U2OS OPRM1 beta-arrestin PathHunter; DMSO 0%, DAMGO 9.3 µM 100%;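 active means mean activation above the mean of DMSO-only wells plus 3 SD, cut at about 0.5% in these data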
# m5-HT2A ag conf: mouse HTR2A agonists, beta-arrestin recruitment, confirmation, cell-based, luminescence, CHO-K1 PathHunter, triplicate | activation, % at 7.6 µM | shares compounds with m5-HT2A agonist | DMSO 0%, 30 µM serotonin 100% | 19% of 2,300 active;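 active means mean activation across triplicates above the hit threshold derived in the original primary screen, cut at about 15% in these data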
# Active calls of the source: *; x = not tested or not shown. Most compounds without a hit are left out; they make up all but 3.9% or so of the library.
SMILES,TAAR1 ag,TAAR1 antag,CHRM1 agonist,m5-HT2A agonist,CHRM1 antagonist,CHRM1 PAM,others
C[N+]1(C)[C@@H]2CC[C@H]1CC(OC(=O)[C@@H](CO)c1ccccc1)C2 (some centres not stated),0,0,-9,0,102*,-29,
O=C(NCCN1CCC2(CC1)C(=O)NCN2c1cccc(F)c1)c1ccc2ccccc2c1,83*,106*,x,-6,x,x,
NNC(N)=O,3,-17,16*,3,2,-22,
COc1ccccc1CN1CCCC(C(=O)c2ccccc2SC)C1 (configuration not stated),2,-2,-6,-7,32,-20,
CCCCCCCCc1ccc(O)cc1,-1,-7,x,-2,x,x,
CN1C(=O)/C(=C/C=C/c2ccco2)C(=O)NC1=S,2,-9,4,8,-15,13,
CCCCCCC(=O)c1c(O)n(-c2ccccc2OC)c(=O)[nH]c1=O,1,3,-6,-1,-4,5,
COc1ccc(N2C(=O)NC(=O)C(CCc3ccncc3)(CCc3ccncc3)C2=O)cc1,4,-6,-2,0,0,2,
O=C(NCCN1CCC2(CC1)C(=O)NCN2c1ccccc1)c1ccccc1F,2,-11,x,x,x,x,
COC(=O)C1=C(c2ccc(F)cc2F)C[C@@H]2CC[C@H]1N2C,10,11,-9,6,84*,-33,
CCOc1ccc(Cl)cc1CNCCc1ccc(F)cc1,15,-6,-2,-6,-6,3,
Cc1cccc(N2C(=O)NC(=O)/C(=C\C=C\c3ccco3)C2=O)c1,44*,22,4,-2,-16,15,
C=C(C)C(Cc1c(OC)ccc(C(=O)/C=C/c2ccc(O)cc2)c1O)OO (configuration not stated),7,54*,0,-2,15,-12,
CCP(=S)(CC)c1ccc(N(C)C)cc1,10,5,-10,-2,5,-9,
CCCOC(=O)c1ccc(-[n+]2c(-c3ccccc3)cc(-c3ccccc3)cc2-c2ccccc2)cc1,24,14,-8,11,45*,-27,
CSc1ccc(C(=O)C2CCCN(Cc3cc4ccccc4[nH]3)C2)cc1 (configuration not stated),17,7,-12,0,8,-14,
COc1ccc(C(=O)C2CCCN(C3CSCCSC3)C2)c(OC)c1 (configuration not stated),1,-23,-7,-6,18,-16,
O=C1C2CCCC1C(N1CCCC1)CC2 (configuration not stated),-1,5,-7,-4,-10,9,
CCOC(=O)c1ccc(NC(=O)N2C[C@@H]3C[C@@H](C2)c2cccc(=O)n2C3)cc1,3,0,-14,25*,19,-10,OPRM1 ag=0;m5-HT2A ag conf=-2
O=c1c2ccccc2nc(-c2ccccc2)n1-c1ccncc1,5,15,-1,13,10,7,
c1ccc(NC2=NCCCS2)cc1,1,5,-10,-2,-2,-2,
CCOC(=O)[C@]12Cc3cc(Cl)ccc3[C@H]1N(C1CCCCC1)C(=O)c1cc(OC)ccc12,2,63*,x,2,x,x,
C[C@@H]1C(=O)O[C@@H]2[C@H](O)C34[C@@H]5OC(=O)C3(O[C@H]3OC(=O)[C@H](O)C34[C@H](C(C)(C)C)[C@H]5O)[C@@]12O (some centres not stated),0,-3,-2,8,-16,11,
CN1CCN(CCC(=O)OC2CC3CCC(C2)N3C)CC1 (configuration not stated),12,-1,-4,-5,-10,-3,
CSc1ccccc1C(=O)C1CCCN(Cc2ccncc2)C1 (configuration not stated),0,2,-7,-3,55*,-23,
SMILES,TAAR1 ag,TAAR1 antag,CHRM1 agonist,m5-HT2A agonist,CHRM1 antagonist,CHRM1 PAM,others
CCOC(=O)[C@]12Cc3ccc(C)cc3[C@H]1N(C1CCCCC1)C(=O)c1cc(OC)ccc12,3,15,x,5,x,x,
OCC1CN1C1CCCCC1 (configuration not stated),0,-11,-3,3,-9,5,
COc1cc(/C=C/c2nc3ccccc3c(=O)n2-c2ccc(O)cc2)ccc1O,16,67*,-1,3,21,-9,
CC(Cc1ccccc1Sc1ccc(O)cc1)N(C)C (configuration not stated),x,x,-4,-11,83*,-23,
CCOc1ccc(-n2c(O)c(N=Nc3ccc([N+](=O)[O-])cc3)c(=O)[nH]c2=O)cc1,3,-19,-3,-3,-7,5,
CCCOc1ccccc1OCC(=O)N1CCN(CC(=O)N2CCOCC2)CC1,2,-15,-2,-2,-19,9,
CCOC(=O)c1ccc(N=Cc2c(O)n(-c3ccc(OC)cc3)c(=S)[nH]c2=O)cc1,5,1,-12,1,34*,-30,
COc1ccc(C(=O)C2CCCN(CCc3ccccc3)C2)cc1OC (configuration not stated),1,-5,-11,2,55*,-32,
Cc1ccc(C[n+]2c(-c3ccc(C)cc3)cc(-c3ccc(C)cc3)cc2-c2ccc(C)cc2)cc1,x,x,2,17*,33*,-13,
COc1ccc(CC(C)NC2CCCCCC2)cc1 (configuration not stated),0,7,-9,-2,-5,-2,
C=Cc1cc(OC)c2c(c1)c(=O)oc1c2cc(OC)c2c(O)ccc(C3OC(C)C(O)C(C)(O)C3O)c21 (configuration not stated),0,15,-1,5,-14,13,
